From ChEMBL document CHEMBL5661979, “Pharmacological inhibition of BMK1 suppresses tumor growth through promyelocytic leukemia protein” (Cancer Cell, 2010)

Legend:
[1] = Toxicity in C57Bl/6 mouse assessed as effect on glucose level at 50 mg/kg, ip for 14 days (reference value: 181 mg/dl); assay type: organism-based; settings: in vivo, 336 h, time 14 day
[2] = target: Tyrosine-protein kinase receptor UFO (Homo sapiens) (UniProt P30530); assay: Inhibition of AXL in human HeLa cells lysate at 10 uM pre incubated for 15 mins followed by ADP acyl phosphate probe addition and measured after 10 mins by LC-MS/MS analysis relative to control; assay type: subcellular; settings: time 25.0 min
How it was run: (§1)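 KiNativ-type profiling in HeLa lysate (5 mg/mL total protein). Lysate preincubated 15 min with inhibitor at 50, 10, 2, 0.8 or 0 μM, then ATP or ADP acylphosphate probe added (5 μM final) for 10 min. Reaction stopped with urea and analysed by targeted MS, using up to four fragment ions per kinase peptide-probe conjugate. % inhibition calculated against untreated lysate. Duplicate reactions.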

[3] = target: Serine/threonine-protein kinase ATR (Homo sapiens, UniProt Q13535); assay: Inhibition of ATR in human HeLa cells lysate at 2 uM pre incubated for 15 mins followed by ATP acyl phosphate probe addition and measured after 10 mins by LC-MS/MS analysis relative to control; assay type: subcellular; settings: time 25.0 min; how it was run: as §1
Sequence of Serine/threonine-protein kinase ATR (Q13535 whole entry, looked up): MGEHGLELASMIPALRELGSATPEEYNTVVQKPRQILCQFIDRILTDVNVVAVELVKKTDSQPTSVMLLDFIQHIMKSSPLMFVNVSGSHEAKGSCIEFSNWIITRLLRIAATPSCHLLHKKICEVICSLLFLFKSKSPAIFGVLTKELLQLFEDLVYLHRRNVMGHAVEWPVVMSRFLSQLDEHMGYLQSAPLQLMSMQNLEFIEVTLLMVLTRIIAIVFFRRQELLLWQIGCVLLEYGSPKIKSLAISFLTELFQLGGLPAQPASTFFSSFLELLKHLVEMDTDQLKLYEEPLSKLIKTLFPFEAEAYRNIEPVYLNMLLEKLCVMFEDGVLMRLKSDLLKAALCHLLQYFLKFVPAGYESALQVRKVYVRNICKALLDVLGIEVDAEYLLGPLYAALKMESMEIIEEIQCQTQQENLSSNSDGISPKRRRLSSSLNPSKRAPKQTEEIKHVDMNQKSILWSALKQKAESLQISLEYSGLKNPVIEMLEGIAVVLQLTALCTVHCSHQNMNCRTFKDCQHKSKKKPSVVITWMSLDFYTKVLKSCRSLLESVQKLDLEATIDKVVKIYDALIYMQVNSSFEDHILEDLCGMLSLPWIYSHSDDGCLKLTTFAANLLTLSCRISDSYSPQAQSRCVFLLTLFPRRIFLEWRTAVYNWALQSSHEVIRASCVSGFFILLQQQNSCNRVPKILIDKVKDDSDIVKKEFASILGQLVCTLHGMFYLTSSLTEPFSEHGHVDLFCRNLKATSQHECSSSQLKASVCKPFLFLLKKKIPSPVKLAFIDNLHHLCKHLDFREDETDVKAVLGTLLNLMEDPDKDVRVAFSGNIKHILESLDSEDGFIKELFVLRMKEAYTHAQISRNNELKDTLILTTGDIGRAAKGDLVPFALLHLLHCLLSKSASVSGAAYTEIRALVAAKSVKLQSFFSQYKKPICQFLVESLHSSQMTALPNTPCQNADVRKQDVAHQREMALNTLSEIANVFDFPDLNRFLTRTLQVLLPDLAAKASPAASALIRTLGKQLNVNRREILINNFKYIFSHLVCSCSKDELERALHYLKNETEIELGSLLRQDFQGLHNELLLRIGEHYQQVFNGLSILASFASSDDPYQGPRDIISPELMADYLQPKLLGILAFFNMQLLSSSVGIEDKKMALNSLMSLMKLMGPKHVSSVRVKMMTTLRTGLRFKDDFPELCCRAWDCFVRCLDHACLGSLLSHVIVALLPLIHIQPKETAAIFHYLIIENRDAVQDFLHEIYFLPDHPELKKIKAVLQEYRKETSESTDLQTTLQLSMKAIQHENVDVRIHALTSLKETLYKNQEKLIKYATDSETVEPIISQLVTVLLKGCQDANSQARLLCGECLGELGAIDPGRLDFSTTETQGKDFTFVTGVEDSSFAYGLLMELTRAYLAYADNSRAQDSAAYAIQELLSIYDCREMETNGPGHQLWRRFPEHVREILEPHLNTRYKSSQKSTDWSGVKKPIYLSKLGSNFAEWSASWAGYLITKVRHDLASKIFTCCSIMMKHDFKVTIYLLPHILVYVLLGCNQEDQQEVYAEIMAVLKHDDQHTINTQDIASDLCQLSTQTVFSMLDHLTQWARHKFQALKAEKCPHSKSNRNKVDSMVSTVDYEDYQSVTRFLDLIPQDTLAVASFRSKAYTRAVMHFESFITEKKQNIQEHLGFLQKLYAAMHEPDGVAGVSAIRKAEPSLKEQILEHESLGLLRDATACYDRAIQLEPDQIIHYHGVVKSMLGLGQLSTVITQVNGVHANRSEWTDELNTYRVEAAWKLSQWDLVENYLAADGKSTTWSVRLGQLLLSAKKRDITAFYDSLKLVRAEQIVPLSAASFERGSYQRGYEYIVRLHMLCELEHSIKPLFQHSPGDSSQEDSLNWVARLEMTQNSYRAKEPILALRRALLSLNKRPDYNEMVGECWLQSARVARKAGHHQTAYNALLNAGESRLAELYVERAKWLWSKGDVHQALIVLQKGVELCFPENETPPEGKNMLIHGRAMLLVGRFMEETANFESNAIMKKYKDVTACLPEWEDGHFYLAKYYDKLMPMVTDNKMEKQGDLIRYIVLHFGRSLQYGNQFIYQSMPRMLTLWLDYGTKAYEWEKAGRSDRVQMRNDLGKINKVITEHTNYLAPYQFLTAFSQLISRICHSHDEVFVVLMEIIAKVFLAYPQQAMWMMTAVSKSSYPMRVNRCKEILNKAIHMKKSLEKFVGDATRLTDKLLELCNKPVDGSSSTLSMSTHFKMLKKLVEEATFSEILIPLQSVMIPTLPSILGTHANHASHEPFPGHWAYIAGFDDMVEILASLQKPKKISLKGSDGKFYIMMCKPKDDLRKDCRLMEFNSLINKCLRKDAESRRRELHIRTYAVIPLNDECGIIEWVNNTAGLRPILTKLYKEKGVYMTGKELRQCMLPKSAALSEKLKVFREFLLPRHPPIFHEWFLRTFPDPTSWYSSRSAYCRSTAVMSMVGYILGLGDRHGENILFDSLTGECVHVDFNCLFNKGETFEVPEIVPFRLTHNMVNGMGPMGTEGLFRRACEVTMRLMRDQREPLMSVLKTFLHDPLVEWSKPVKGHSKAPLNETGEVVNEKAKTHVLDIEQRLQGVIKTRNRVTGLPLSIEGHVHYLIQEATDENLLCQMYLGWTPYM

[4] = target: T1, Phosphatidylinositol 5-phosphate 4-kinase type-2 alpha (Homo sapiens, UniProt P48426); assay: Inhibition of PIP5K2A in human HeLa cells lysate pre incubated for 15 mins followed by ATP acyl phosphate probe addition and measured after 10 mins by LC-MS/MS analysis; assay type: subcellular
T1 sequence (P48426 whole entry): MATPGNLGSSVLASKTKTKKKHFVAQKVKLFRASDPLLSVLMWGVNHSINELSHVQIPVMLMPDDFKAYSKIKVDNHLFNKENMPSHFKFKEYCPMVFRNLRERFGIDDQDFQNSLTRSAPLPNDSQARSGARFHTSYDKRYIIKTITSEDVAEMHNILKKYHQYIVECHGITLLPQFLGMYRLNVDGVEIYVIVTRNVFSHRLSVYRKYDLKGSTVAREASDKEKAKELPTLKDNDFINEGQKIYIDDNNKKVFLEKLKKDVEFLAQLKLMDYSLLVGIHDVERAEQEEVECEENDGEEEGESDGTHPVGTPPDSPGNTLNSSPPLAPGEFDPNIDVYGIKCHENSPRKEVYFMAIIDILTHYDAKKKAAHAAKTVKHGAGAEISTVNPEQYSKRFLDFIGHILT

[5] = target: Mitogen-activated protein kinase kinase kinase 11 (Homo sapiens, UniProt Q16584); assay: Inhibition of MLK3 in human HeLa cells lysate pre incubated for 15 mins followed by ATP acyl phosphate probe addition and measured after 10 mins by LC-MS/MS analysis; assay type: subcellular
[6] = target: Serine/threonine-protein kinase ULK2 (Homo sapiens) (UniProt Q8IYT8); assay: Inhibition of ULK2 in human HeLa cells lysate at 2 uM pre incubated for 15 mins followed by ADP acyl phosphate probe addition and measured after 10 mins by LC-MS/MS analysis relative to control; assay type: subcellular; settings: time 25.0 min
Sequence of Serine/threonine-protein kinase ULK2 (Homo sapiens) (Q8IYT8 whole entry): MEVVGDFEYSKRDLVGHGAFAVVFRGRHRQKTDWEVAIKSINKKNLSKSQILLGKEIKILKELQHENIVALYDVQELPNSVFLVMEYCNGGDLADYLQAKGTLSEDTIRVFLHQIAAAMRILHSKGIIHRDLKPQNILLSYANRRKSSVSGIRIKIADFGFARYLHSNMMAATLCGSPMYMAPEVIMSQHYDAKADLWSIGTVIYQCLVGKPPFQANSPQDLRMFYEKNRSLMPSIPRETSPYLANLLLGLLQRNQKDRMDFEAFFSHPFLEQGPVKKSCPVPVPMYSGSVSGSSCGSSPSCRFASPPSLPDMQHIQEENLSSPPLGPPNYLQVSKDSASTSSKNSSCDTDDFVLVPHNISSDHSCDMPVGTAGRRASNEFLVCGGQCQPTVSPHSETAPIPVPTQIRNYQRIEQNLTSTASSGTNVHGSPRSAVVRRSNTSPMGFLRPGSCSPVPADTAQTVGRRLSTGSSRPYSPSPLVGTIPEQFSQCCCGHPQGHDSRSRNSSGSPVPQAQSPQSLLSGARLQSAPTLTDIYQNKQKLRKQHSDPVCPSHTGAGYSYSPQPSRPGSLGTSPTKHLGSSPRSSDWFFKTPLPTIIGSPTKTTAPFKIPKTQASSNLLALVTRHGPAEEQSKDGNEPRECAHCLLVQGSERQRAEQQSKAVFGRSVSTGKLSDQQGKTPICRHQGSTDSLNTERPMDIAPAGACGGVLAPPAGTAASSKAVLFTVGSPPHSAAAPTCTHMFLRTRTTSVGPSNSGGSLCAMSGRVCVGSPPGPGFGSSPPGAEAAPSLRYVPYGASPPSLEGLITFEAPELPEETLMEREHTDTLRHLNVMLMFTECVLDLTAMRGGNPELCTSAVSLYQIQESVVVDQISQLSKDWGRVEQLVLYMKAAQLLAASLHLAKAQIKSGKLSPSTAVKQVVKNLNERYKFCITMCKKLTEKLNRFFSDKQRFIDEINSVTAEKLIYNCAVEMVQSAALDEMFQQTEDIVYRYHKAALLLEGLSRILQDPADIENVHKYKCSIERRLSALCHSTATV

[7] = target: Serine/threonine-protein kinase Nek4 (Homo sapiens, UniProt P51957); assay: Inhibition of NEK4 in human HeLa cells lysate pre incubated for 15 mins followed by ATP acyl phosphate probe addition and measured after 10 mins by LC-MS/MS analysis; assay type: subcellular
[8] = target: Serine/threonine-protein kinase 24 (Homo sapiens, UniProt Q9Y6E0); assay: Inhibition of MST3 in human HeLa cells lysate at 50 uM pre incubated for 15 mins followed by ATP acyl phosphate probe addition and measured after 10 mins by LC-MS/MS analysis relative to control; assay type: subcellular; settings: time 25.0 min
Sequence of Serine/threonine-protein kinase 24 (Q9Y6E0 whole entry, looked up): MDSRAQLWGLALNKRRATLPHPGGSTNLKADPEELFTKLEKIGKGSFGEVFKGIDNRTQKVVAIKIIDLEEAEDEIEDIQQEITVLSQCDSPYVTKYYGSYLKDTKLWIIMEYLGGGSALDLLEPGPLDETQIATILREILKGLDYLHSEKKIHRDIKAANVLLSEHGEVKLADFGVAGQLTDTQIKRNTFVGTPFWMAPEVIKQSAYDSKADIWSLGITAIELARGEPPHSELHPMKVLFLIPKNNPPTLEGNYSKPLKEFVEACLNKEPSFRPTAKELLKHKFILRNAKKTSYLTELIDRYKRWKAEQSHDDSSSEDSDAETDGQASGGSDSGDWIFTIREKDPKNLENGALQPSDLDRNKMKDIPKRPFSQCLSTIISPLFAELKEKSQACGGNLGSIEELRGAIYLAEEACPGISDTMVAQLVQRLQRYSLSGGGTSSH

[9] = target: Protein kinase C theta type (Homo sapiens, UniProt Q04759); assay: Inhibition of PKCtheta in human HeLa cells lysate pre incubated for 15 mins followed by ATP acyl phosphate probe addition and measured after 10 mins by LC-MS/MS analysis; assay type: subcellular
[10] = target: Glycogen synthase kinase-3 beta (Homo sapiens, UniProt P49841); assay: Inhibition of GSK3B isoform 2 in human HeLa cells lysate pre incubated for 15 mins followed by ADP acyl phosphate probe addition and measured after 10 mins by LC-MS/MS analysis; assay type: subcellular
Sequence of Glycogen synthase kinase-3 beta (P49841 whole entry, canonical isoform): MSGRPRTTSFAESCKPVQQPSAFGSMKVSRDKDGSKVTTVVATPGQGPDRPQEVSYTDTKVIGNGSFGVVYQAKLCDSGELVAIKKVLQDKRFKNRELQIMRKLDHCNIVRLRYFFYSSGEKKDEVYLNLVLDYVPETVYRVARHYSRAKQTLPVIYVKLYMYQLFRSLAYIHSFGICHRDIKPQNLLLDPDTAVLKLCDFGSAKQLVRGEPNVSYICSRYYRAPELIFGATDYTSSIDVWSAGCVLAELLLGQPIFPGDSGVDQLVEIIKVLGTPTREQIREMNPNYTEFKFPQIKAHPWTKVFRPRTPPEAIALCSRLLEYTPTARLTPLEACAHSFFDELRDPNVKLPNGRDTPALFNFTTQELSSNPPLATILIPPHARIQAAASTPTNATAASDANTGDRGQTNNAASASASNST

[11] = target: DNA-dependent protein kinase catalytic subunit (Homo sapiens, UniProt P78527); assay: Inhibition of PRKDC in human HeLa cells lysate at 50 uM pre incubated for 15 mins followed by ATP acyl phosphate probe addition and measured after 10 mins by LC-MS/MS analysis relative to control; assay type: subcellular; settings: time 25.0 min
[12] = target: Serine/threonine-protein kinase 38-like (Homo sapiens, UniProt Q9Y2H1); assay: Inhibition of NDR2 in human HeLa cells lysate at 2 uM pre incubated for 15 mins followed by ADP acyl phosphate probe addition and measured after 10 mins by LC-MS/MS analysis relative to control; assay type: subcellular; settings: time 25.0 min
[13] = target: Serine/threonine-protein kinase 3/4 (Homo sapiens, UniProt Q13043+Q13188); assay: Inhibition of MST1/2 in human HeLa cells lysate pre incubated for 15 mins followed by ATP acyl phosphate probe addition and measured after 10 mins by LC-MS/MS analysis; assay type: subcellular
[14] = target: Phosphatidylinositol 5-phosphate 4-kinase type-2 gamma (Homo sapiens, UniProt Q8TBX8); assay: Inhibition of PIP5K2C in human HeLa cells lysate pre incubated for 15 mins followed by ATP acyl phosphate probe addition and measured after 10 mins by LC-MS/MS analysis; assay type: subcellular
[15] = Inhibition of MSK1/2 in human HeLa cells lysate at 10 uM pre incubated for 15 mins followed by ADP acyl phosphate probe addition and measured after 10 mins by LC-MS/MS analysis relative to control; settings: 25 min, condition cancer
[16] = target: Interferon-induced, double-stranded RNA-activated protein kinase (Homo sapiens, UniProt P19525); assay: Inhibition of PKR in human HeLa cells lysate at 50 uM pre incubated for 15 mins followed by ATP acyl phosphate probe addition and measured after 10 mins by LC-MS/MS analysis relative to control; assay type: subcellular; settings: time 25.0 min
Sequence of Interferon-induced, double-stranded RNA-activated protein kinase (P19525 whole entry): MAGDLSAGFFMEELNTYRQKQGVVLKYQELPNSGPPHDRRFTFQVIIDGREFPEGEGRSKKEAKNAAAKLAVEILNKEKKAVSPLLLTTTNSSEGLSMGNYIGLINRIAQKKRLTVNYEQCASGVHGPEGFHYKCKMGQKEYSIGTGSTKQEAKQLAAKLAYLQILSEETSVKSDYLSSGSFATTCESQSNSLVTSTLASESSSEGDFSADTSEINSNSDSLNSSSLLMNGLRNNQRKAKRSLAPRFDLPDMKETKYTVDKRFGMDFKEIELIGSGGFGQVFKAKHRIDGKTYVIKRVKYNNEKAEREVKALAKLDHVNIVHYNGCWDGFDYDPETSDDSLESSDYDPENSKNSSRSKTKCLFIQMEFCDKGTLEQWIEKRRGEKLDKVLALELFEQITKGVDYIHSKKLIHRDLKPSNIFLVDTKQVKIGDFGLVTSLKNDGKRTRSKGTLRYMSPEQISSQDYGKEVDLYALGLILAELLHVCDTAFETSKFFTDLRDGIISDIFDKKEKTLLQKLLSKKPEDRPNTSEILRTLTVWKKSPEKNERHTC

[17] = target: Cyclin-dependent kinase 1 (Homo sapiens, UniProt P06493); assay: Inhibition of CDC2 in human HeLa cells lysate pre incubated for 15 mins followed by ADP acyl phosphate probe addition and measured after 10 mins by LC-MS/MS analysis; assay type: subcellular
How it was run: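 KiNativ profiling in HeLa lysate (5 mg/mL total protein). Lysate incubated 15 min with inhibitor at 50, 10, 2, 0.8 or 0 μM. ATP or ADP acylphosphate probe then added (5 μM final) and reacted 10 min. Reaction stopped with urea and analysed by targeted MS, using up to four fragment ions per kinase peptide-probe conjugate. % inhibition taken against untreated lysate. Run in duplicate.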

[18] = target: c-Jun N-terminal kinase, JNK (Homo sapiens, UniProt P45983+P53779+P45984); assay: Inhibition of JNK1/JNK2/JNK3 in human HeLa cells lysate pre incubated for 15 mins followed by ATP acyl phosphate probe addition and measured after 10 mins by LC-MS/MS analysis; assay type: subcellular
[19] = target: Tyrosine-protein kinase Lyn (Homo sapiens, UniProt P07948); assay: Inhibition of LYN in human HeLa cells lysate at 50 uM pre incubated for 15 mins followed by ATP acyl phosphate probe addition and measured after 10 mins by LC-MS/MS analysis relative to control; assay type: subcellular; settings: time 25.0 min
[20] = target: Calcium/calmodulin-dependent protein kinase type II subunit delta (Homo sapiens, UniProt Q13557); assay: Inhibition of CAMK2d in human HeLa cells lysate at 50 uM pre incubated for 15 mins followed by ATP acyl phosphate probe addition and measured after 10 mins by LC-MS/MS analysis relative to control; assay type: subcellular; settings: time 25.0 min; how it was run: as §1

Q: What does the source list for CCOc1cc(N2CCC(O)CC2)ccc1Nc1ncc2c(n1)N(C)c1ccccc1C(=O)N2C?
A: Activity [1]: 126 mg/dL; inhibition [2]: -5.1%; inhibition [3]: 25.9%; IC50 [4]: > 50 µM; IC50 [5]: > 50 µM; inhibition [6]: 7.3%; IC50 [7]: > 50 µM; inhibition [8]: -4.6%; IC50 [9]: > 50 µM; IC50 [10]: > 50 µM; inhibition [11]: -3.7%; inhibition [12]: 11.7%; IC50 [13]: > 50 µM; IC50 [14]: > 50 µM; inhibition at 10 µM [15]: 37.4%; inhibition [16]: -8.3%; IC50 [17]: > 50 µM; IC50 [18]: > 50 µM; inhibition [19]: -5.2%; inhibition [20]: 40.8%
